Active and inactive are the calls of the source. The rule behind the calls is not given here.
Tests used:
[1] = molecular target: Dipeptidyl peptidase 8 (Homo sapiens) (UniProt Q6V1X1); assay: Inhibition of DPP8 (unknown origin) using H-GP-AMC substrate assessed as residual activity at 10 uM incubated for 15 mins prior to substrate addition measured for 2 hrs
How it was run: (§1)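 Protease panel screen: enzyme and test inhibitor preincubated 15 min in the enzyme's reaction buffer, then substrate added. Reaction followed for 2 h, and activity was taken from the initial linear portion of the progress-curve slope. Enzyme, substrate, buffer and detection conditions for each target are given only in the paper's supporting table.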

[2] = molecular target: Tryptase beta-2 (Homo sapiens) (UniProt P20231); assay: Inhibition of Tryptase beta2 (unknown origin) using Z-GPR-AMC substrate assessed as residual activity at 10 uM incubated for 15 mins prior to substrate addition measured for 2 hrs
Sequence of Tryptase beta-2 (Homo sapiens) (P20231 whole entry, looked up): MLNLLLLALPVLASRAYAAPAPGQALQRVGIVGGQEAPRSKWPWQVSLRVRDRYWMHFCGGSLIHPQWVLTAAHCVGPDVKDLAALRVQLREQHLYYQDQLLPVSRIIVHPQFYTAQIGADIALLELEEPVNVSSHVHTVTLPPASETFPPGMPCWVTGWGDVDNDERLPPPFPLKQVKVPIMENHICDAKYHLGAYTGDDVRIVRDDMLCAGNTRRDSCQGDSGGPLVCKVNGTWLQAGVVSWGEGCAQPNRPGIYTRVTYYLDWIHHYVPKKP

[3] = molecular target: Stromelysin-2 (Homo sapiens) (UniProt P09238); assay: Inhibition of MMP10 (unknown origin) using (5-FAM/QXLTM) FRET peptide substrate assessed as residual activity at 10 uM incubated for 15 mins prior to substrate addition measured for 2 hrs; how it was run: as §1
Sequence of Stromelysin-2 (Homo sapiens) (P09238 99-476 limits assumed): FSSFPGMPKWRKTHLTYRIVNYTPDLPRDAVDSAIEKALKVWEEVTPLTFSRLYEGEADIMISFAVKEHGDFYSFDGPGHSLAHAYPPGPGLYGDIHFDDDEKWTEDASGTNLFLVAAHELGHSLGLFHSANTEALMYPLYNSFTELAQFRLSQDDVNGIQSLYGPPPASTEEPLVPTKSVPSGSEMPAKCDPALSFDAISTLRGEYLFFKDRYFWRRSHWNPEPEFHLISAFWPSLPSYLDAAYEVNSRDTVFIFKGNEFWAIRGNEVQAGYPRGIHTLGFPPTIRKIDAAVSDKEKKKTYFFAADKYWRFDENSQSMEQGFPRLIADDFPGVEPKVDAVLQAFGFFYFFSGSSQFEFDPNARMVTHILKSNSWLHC

Hepacivirus hominis = assay: Inhibition of Hepatitis C virus NS3/4A protease using Anaspec EnzoLyte substrate assessed as residual activity at 10 uM incubated for 15 mins prior to substrate addition measured for 2 hrs; how it was run: as §1
Homo sapiens = organism: Homo sapiens; assay: Inhibition of human pancreatic chymotrypsin assessed as proteolysis using N-succinyl-Ala-Ala-Pro-Phe-p-nitroanilide substrate incubated at 10 uM for 30 mins prior to substrate addition; parameters: scale not given: the % may be the effect or the level left
How it was run: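 Pancreatic chymotrypsin, bovine at 100 μg/mL or human at 50 μg/mL; reaction buffer, enzyme and inhibitor (DMSO) incubated 30 min at room temperature, then substrate added (bovine: N-succinyl-Gly-Gly-Phe-pNA; human: N-succinyl-Ala-Ala-Pro-Phe-pNA). Absorbance read at 405 nm; activity from reaction slope relative to solvent control.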

[4] = molecular target: Cathepsin K (Homo sapiens) (UniProt P43235); assay: Inhibition of Cathepsin K (unknown origin) using Z-GPR-AMC substrate assessed as residual activity at 10 uM incubated for 15 mins prior to substrate addition measured for 2 hrs; how it was run: as §1
Sequence of Cathepsin K (Homo sapiens) (P43235 whole entry): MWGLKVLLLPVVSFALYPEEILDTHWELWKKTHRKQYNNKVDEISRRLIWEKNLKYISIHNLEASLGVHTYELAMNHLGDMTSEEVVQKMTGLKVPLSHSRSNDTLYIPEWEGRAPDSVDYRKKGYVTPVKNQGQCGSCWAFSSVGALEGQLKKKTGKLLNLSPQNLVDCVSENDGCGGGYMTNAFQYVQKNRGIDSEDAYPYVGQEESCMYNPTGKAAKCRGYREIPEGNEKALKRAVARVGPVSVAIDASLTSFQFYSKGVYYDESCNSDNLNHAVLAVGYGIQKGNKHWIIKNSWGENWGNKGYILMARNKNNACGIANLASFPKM

[5] = molecular target: Matrilysin (Homo sapiens) (UniProt P09237); assay: Inhibition of MMP7 (unknown origin) using (5-FAM/QXLTM) FRET peptide substrate assessed as residual activity at 10 uM incubated for 15 mins prior to substrate addition measured for 2 hrs
How it was run: (§2)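 Protease panel screen: enzyme and inhibitor preincubated 15 min in reaction buffer, then substrate added; reaction followed for 2 h and the initial linear part of the progress curve used for activity. Enzyme, substrate, buffer and detection details are given only in a supporting table.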

[6] = molecular target: Neutrophil collagenase (Homo sapiens) (UniProt P22894); assay: Inhibition of MMP8 (unknown origin) using (5-FAM/QXLTM) FRET peptide substrate assessed as residual activity at 10 uM incubated for 15 mins prior to substrate addition measured for 2 hrs; how it was run: as §2
[7] = Inhibition of Thrombin alpha (unknown origin) using H-D-CHA -Ala-Arg-AMC.2AcOH substrate incubated for 15 mins prior to substrate addition measured for 2 hrs; parameters: species or system Homo sapiens; how it was run: as §2
[8] = molecular target: T1, Neutrophil elastase (Homo sapiens) (UniProt P08246); conditions: 10 uM
T1 sequence (whole entry): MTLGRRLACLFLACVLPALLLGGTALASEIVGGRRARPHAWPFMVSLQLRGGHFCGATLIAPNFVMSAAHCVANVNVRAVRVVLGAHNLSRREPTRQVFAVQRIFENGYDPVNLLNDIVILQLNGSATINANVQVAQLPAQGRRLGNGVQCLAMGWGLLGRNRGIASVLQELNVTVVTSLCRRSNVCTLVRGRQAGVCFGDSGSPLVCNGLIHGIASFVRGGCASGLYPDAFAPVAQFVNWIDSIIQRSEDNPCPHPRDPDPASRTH

[9] = molecular target: T1, Neutrophil elastase (Homo sapiens); conditions: BEAS2B, 10 uM
[10] = Inhibition of porcine pancreatic elastase using Suc-AAA-pNa substrate incubated for 15 mins prior to substrate addition measured for 2 hrs; parameters: species or system Sus scrofa
How it was run: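 Elastase preincubated with test compound (DMSO) in Tris-HCl pH 8.0 for 15 min at room temperature; N-succinyl-Ala-Ala-Ala-p-nitroanilide then added (2 mM stock in Tris-HCl pH 8.0). Absorbance at 405 nm recorded every 30 s; activity as initial slope, percent of uninhibited reaction.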

[11] = molecular target: T1, Neutrophil elastase (Homo sapiens); conditions: 10 uM; remark: listed apart in the source
[12] = molecular target: Disintegrin and metalloproteinase domain-containing protein 10 (Homo sapiens) (UniProt O14672); assay: Inhibition of ADAM10 (unknown origin) using MCA-PLAQAV-Dpa-RSSSR-[…] substrate assessed as residual activity at 10 uM incubated for 15 mins prior to substrate addition measured for 2 hrs; how it was run: as §1
Sequence of Disintegrin and metalloproteinase domain-containing protein 10 (Homo sapiens) (O14672 whole entry, the tested form may be a part): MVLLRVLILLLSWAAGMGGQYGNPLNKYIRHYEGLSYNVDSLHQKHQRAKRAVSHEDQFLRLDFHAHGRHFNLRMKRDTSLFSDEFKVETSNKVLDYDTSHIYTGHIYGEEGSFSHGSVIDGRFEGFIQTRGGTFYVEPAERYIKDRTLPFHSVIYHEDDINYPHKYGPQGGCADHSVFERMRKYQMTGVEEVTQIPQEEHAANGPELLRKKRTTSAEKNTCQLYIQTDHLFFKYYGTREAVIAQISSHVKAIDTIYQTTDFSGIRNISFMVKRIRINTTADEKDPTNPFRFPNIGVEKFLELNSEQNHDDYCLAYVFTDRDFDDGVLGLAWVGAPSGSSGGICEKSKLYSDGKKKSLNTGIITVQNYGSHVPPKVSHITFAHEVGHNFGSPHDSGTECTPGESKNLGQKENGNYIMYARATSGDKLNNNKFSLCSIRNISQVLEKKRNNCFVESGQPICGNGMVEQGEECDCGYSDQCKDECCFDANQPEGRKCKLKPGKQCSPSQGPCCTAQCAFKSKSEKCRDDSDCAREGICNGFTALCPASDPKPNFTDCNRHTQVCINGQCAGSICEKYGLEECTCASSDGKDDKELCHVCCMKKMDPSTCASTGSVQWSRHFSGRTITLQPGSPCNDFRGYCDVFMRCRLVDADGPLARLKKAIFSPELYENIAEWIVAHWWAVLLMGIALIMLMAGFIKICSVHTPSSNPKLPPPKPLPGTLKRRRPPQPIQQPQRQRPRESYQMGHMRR

[13] = molecular target: Stromelysin-3 (Homo sapiens) (UniProt P24347); assay: Inhibition of MMP11 (unknown origin) using (5-FAM/QXLTM) FRET peptide substrate assessed as residual activity at 10 uM incubated for 15 mins prior to substrate addition measured for 2 hrs; how it was run: as §1
Sequence of Stromelysin-3 (Homo sapiens) (P24347 whole entry): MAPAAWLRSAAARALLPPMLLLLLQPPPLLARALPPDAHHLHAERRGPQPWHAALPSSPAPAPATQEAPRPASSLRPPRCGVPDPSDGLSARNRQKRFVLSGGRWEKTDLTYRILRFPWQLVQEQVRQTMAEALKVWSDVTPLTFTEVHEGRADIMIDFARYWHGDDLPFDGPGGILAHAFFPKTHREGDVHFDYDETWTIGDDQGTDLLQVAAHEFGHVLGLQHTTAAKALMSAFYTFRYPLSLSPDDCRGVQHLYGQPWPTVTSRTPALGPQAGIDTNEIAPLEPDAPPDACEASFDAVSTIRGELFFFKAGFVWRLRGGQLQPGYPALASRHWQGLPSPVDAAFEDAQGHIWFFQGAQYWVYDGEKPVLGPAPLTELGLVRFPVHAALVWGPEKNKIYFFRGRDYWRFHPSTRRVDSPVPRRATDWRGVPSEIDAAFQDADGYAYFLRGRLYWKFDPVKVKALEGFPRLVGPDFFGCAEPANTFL

[14] = molecular target: Tissue-type plasminogen activator (Homo sapiens) (UniProt P00750); assay: Inhibition of tPA (unknown origin) using Z-GPR-AMC substrate assessed as residual activity at 10 uM incubated for 15 mins prior to substrate addition measured for 2 hrs; how it was run: as §2
Sequence of Tissue-type plasminogen activator (Homo sapiens) (P00750 36-562 limits assumed): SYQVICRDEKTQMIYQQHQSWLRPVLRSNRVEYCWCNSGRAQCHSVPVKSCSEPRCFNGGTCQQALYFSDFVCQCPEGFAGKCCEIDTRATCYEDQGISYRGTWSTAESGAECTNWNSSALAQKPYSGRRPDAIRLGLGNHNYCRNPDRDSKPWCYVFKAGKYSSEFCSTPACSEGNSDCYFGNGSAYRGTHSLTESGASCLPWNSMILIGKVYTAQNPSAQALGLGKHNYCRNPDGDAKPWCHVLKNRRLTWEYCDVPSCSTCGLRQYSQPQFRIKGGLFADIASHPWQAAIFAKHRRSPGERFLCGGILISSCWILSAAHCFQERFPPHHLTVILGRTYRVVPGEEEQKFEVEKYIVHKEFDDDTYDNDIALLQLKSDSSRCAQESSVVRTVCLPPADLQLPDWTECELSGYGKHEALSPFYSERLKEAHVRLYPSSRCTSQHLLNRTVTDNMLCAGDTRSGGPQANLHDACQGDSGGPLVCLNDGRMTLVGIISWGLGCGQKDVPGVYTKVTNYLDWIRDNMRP

[15] = molecular target: T1, Neutrophil elastase (Homo sapiens); conditions: 10 uM; remark: listed apart in the source
[16] = molecular target: T1, Neutrophil elastase (Homo sapiens); conditions: 10 uM; remark: listed apart in the source
[17] = molecular target: Interstitial collagenase (Homo sapiens) (UniProt P03956); assay: Inhibition of MMP1 (unknown origin) using (5-FAM/QXLTM) FRET peptide substrate assessed as residual activity at 10 uM incubated for 15 mins prior to substrate addition measured for 2 hrs; how it was run: as §1
Sequence of Interstitial collagenase (Homo sapiens) (P03956 whole entry): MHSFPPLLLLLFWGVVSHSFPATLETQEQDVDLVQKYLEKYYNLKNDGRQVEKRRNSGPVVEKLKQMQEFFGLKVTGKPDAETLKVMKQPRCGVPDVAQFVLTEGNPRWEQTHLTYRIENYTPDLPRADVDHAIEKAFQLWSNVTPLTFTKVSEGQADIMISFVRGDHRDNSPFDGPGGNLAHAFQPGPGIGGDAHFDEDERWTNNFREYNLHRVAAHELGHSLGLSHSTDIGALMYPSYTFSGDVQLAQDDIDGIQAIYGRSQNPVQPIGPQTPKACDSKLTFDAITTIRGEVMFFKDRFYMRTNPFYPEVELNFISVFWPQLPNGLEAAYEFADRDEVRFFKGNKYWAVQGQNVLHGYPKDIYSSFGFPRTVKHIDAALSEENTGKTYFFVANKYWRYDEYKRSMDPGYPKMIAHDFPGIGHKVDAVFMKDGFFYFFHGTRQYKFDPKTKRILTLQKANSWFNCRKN

[18] = molecular target: Matrix metalloproteinase-14 (Homo sapiens) (UniProt P50281); assay: Inhibition of MMP14 (unknown origin) using (5-FAM/QXLTM) FRET peptide substrate assessed as residual activity at 10 uM incubated for 15 mins prior to substrate addition measured for 2 hrs; how it was run: as §1
[19] = molecular target: Coagulation factor VII (Homo sapiens) (UniProt P08709); assay: Inhibition of Factor-7a (unknown origin) using Z-VVR-AMC substrate assessed as residual activity at 10 uM incubated for 15 mins prior to substrate addition measured for 2 hrs; how it was run: as §1
Sequence of Coagulation factor VII (Homo sapiens) (P08709 61-212 limits assumed): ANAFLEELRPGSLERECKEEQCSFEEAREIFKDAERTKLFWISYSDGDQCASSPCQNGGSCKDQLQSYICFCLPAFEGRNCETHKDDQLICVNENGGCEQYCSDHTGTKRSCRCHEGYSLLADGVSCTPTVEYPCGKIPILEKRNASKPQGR
Sequence of Coagulation factor VII (Homo sapiens) (P08709 213-466 limits assumed): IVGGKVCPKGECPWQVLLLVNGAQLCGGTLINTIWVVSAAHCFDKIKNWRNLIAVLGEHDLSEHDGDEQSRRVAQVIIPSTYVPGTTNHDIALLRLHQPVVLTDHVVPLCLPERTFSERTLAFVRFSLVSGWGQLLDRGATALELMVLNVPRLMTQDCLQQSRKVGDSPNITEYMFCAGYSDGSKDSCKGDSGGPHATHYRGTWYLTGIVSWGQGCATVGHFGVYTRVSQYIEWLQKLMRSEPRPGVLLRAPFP

[20] = molecular target: Cathepsin B (Homo sapiens) (UniProt P07858); assay: Inhibition of Cathepsin B (unknown origin) using Z-FR-AMC substrate assessed as residual activity at 10 uM incubated for 15 mins prior to substrate addition measured for 2 hrs; how it was run: as §1
Kallikrein-5 = Kallikrein-5 (Homo sapiens, UniProt Q9Y337); assay: Inhibition of Kallikrein-5 (unknown origin) using Z-VVR-AMC substrate incubated for 15 mins prior to substrate addition measured for 2 hrs; how it was run: as §1
Sequence of Kallikrein-5 (Q9Y337 whole entry): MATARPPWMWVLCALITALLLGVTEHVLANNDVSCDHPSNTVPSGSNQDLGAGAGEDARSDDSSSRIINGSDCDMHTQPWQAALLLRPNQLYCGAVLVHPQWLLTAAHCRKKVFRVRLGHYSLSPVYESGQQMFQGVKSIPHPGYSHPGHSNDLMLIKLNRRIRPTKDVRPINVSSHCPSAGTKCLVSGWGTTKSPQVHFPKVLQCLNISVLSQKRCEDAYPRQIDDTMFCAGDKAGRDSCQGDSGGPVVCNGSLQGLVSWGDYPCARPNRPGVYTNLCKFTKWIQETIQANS

[21] = Inhibition of Proteinase K (unknown origin) using H-D-CHA -Ala-Arg-AMC.2AcOH substrate incubated for 15 mins prior to substrate addition measured for 2 hrs; parameters: species or system Homo sapiens; how it was run: as §2
[22] = molecular target: T1, Neutrophil elastase (Homo sapiens); conditions: 10 uM; remark: listed apart in the source

Sequence of Dipeptidyl peptidase 8 (Homo sapiens) (Q6V1X1 whole entry, looked up): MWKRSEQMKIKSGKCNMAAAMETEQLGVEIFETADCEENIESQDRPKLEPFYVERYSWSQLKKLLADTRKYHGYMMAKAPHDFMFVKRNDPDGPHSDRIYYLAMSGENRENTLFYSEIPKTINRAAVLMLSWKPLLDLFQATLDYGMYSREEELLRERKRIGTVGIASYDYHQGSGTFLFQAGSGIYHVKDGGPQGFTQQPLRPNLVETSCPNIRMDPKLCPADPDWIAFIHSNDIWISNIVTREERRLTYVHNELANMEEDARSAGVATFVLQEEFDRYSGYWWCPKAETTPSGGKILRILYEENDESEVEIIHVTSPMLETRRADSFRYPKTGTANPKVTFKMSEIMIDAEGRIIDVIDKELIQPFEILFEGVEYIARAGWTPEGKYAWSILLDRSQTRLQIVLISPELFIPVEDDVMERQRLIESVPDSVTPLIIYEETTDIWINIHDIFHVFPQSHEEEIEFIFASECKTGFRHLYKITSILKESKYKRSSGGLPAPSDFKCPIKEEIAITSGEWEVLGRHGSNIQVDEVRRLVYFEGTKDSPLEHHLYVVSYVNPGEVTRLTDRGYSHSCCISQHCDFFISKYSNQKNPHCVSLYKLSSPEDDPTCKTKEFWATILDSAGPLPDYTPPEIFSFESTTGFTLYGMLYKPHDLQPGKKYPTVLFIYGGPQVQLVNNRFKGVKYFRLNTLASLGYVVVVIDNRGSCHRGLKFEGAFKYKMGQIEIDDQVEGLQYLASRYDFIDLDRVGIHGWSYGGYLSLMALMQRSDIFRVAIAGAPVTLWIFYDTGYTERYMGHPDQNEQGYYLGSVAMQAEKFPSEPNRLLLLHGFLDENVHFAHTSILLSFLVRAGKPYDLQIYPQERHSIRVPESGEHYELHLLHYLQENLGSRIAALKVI

For `C/C=C1\NC(=O)[C@@H](NC(=O)[C@@H](NC(=O)[C@@H](COS(=O)(=O)[O-])OC)C(C)C)[C@@H](C)OC(=O)[C@H]([C@H](C)CC)NC(=O)[C@H](Cc2ccccc2)N(C)C(=O)[C@H](Cc2ccccc2)N2C(=O)[C@H](CC[C@H]2O)NC1=O.[Na+]` [Symplostatin 5], which Activity [1] is on record?
The Activity was 100%.

And the Activity [2]?
The Activity was 100%.

What about the Activity [3] of the same compound?
Its Activity is 100%.

And the Activity (Hepacivirus hominis)?
Its Activity is 100%.

What about the Activity (Homo sapiens) of the same compound?
The Activity was 53.4%.

And the Activity [4]?
Its Activity is 100%.

And the Activity [5]?
Its Activity is 100%.

And the Activity [6]?
The Activity was 100%.

What about the pIC50 [7] of the same compound?
Its pIC50 is over 5.

And the inhibition [8]?
Its inhibition is “Active”.

And the inhibition [9]?
The inhibition was “Active”.

And the pIC50 [10]?
The pIC50 was over 5.

And the inhibition [11]?
Its inhibition is “Active”.

What about the Activity [12] of the same compound?
The Activity was 100%.

What about the Activity [13] of the same compound?
The Activity was 100%.

And the Activity [14]?
Its Activity is 100%.

And the inhibition [15]?
The inhibition was “inactive”.

And the inhibition [16]?
Its inhibition is “Active”.

And the Activity [17]?
Its Activity is 100%.

And the Activity [18]?
Its Activity is 100%.

And the Activity [19]?
The Activity was 100%.

And the Activity [20]?
The Activity was 100%.

What about the IC50 (Kallikrein-5) of the same compound?
The IC50 was under 10 µM.

And the pIC50 [21]?
The pIC50 was under 5.

What about the inhibition [22] of the same compound?
Its inhibition is “Active”.

Source: ChEMBL document CHEMBL2331221, “Potent elastase inhibitors from cyanobacteria: structural basis and mechanisms mediating cytoprotective and anti-inflammatory effects in bronchial epithelial cells” (J Med Chem, 2013)
